We go through eleven compounds from ChEMBL document CHEMBL1765066, “Role of metalation in the topoisomerase IIα inhibition and antiproliferation activity of a series of α-heterocyclic-N4-substituted thiosemicarbazones and their Cu(II) complexes” (J Med Chem, 2011).

The GI50 is the concentration at which growth is held to half of that of the control. A high value points to lower sensitivity of the cells. In general, IC50 refers to the concentration that gives 50% inhibition. Lower therefore signals inhibition by little substance.

The target of test [1] is T1, DNA topoisomerase 2-alpha (Homo sapiens, UniProt P11388). The experiment in a line: Inhibition of human topoisomerase 2 alpha-mediated relaxation of supercoiled pHOT DNA at 100 uM after 30 mins by agarose gel electrophoresis. In outline: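 Single-concentration gel run at 100 μM drug, added from DMSO stock. Commercial human topo IIα (~2 units) with supercoiled pHOT DNA in reaction buffer (20 μL final), 37 °C for 30 min. The reaction was stopped with SDS plus proteinase K (37 °C, 15 min) and electrophoresed on 1% agarose (5 h, 5 V/cm). Gels were ethidium bromide pre- or post-stained and scored for supercoiled, relaxed and linear DNA.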

The test system of another test is SK-BR-3. Nature of the test: Growth inhibition against human SK-BR-3 cells after 24 hrs by MTT assay. It counts as functional. Conditions: SK-BR-3, 24 h. The essentials:
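SK-BR-3 cells in DMEM:F-12 (1:1) with 10% fetal calf serum, L-glutamine, nonessential amino acids and penicillin/streptomycin were seeded at 20 000 cells/well overnight. Drug was added in fresh medium (500 μM to 10 nM) for 24 h at 37 °C/5% CO2. MTT was added for 3 h, detergent solubilization ran overnight at room temperature, then absorbance was read. Values were normalized to untreated wells; GI50 from a sigmoidal fit; triplicate.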
A general note: Formazan colour is commonly taken as a measure of viable cells.

Test [2] deals with T1, DNA topoisomerase 2-alpha. Nature of the test: Inhibition of human topoisomerase 2 alpha-mediated relaxation of supercoiled pHOT DNA after 30 mins by agarose gel electrophoresis.

Structures are written as SMILES. Active and inactive are the calls of the source. The rule behind the calls is not given here.

T1 sequence (P11388 whole entry): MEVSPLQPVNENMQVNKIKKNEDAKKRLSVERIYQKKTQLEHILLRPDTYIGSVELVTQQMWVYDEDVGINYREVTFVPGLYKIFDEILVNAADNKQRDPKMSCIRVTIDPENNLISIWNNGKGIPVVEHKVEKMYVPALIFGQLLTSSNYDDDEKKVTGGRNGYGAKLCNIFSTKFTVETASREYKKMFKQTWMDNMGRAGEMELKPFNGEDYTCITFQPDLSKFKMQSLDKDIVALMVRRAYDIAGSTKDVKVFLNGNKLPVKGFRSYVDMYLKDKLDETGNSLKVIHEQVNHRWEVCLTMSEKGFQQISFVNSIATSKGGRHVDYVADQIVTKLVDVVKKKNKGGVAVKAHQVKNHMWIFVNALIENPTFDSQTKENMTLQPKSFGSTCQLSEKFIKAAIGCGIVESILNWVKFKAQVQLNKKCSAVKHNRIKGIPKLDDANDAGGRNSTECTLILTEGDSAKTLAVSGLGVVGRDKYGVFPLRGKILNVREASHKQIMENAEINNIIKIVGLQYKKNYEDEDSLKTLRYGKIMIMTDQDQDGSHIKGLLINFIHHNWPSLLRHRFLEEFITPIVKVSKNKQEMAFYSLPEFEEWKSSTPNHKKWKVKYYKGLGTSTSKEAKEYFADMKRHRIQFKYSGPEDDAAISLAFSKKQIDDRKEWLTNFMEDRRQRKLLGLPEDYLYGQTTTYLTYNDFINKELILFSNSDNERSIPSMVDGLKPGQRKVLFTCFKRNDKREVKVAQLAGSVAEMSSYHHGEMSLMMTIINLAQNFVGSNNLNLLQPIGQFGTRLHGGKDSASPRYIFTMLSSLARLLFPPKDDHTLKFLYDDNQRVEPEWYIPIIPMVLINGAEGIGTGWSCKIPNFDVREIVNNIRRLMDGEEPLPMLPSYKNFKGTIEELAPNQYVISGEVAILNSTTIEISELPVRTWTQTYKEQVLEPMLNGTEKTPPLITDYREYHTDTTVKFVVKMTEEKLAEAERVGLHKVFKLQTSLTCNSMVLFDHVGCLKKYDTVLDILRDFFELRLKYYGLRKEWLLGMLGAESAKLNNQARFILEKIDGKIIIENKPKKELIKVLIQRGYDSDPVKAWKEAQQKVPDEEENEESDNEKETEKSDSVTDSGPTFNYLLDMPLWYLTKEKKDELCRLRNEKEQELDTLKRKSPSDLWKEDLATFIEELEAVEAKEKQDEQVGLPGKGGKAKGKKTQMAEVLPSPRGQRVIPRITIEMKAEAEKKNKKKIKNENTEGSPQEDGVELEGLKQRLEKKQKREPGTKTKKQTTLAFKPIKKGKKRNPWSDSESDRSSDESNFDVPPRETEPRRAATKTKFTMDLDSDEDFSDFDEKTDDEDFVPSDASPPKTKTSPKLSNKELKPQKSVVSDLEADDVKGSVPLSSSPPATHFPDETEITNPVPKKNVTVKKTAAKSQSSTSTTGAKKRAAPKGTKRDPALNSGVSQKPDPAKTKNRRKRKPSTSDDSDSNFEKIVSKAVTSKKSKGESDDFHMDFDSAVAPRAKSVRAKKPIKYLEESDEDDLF

Regarding `C=CCNC(=S)N/N=C(\C)c1ccccn1`, the inhibition result in test [1] is “inactive”. This compound displayed a GI50 with SK-BR-3 of 6.1 µM. In addition, the half-maximal inhibitory concentration (IC50) in test [2] was more than 100 µM.

As to `CNC(=S)N/N=C/c1ccccn1`, the inhibition entry in test [1] is “Active”. Besides, it took 7.1 µM to inhibit growth with SK-BR-3 by half (GI50). In test [2], this compound registered a half-maximal inhibitory concentration (IC50) of 76 µM.

In the case of `N/C(S)=N/N=C/c1ccccn1`, the inhibition result in test [1] was “inactive”. In the test on SK-BR-3, growth was halved (GI50) at 7.4 µM. The compound also returned a half-inhibitory concentration (IC50) in test [2] of more than 100 µM.

With `S=C(N/N=C/c1ccccn1)N1CCCC1`, the inhibition result in test [1] is “inactive”. The same compound had a GI50 with SK-BR-3 of 4.3 µM. Further, the concentration for half-maximal inhibition (IC50) in test [2] is more than 100 µM.

As to `C=CCNC(=S)N/N=C/c1ccccn1`, the inhibition result in test [1] is “inactive”. Also, in the test on SK-BR-3, the 50% growth inhibitory concentration (GI50) was determined as 8.1 µM. This compound also returned a 50% inhibitory concentration (IC50) in test [2] of more than 100 µM.

Take `CNC(=S)N/N=C(\C)c1ccccn1`: the inhibition entry in test [1] is “Active”. For the same compound, it took 5.5 µM to inhibit growth with SK-BR-3 by half (GI50). Moreover, in test [2], inhibition was half-maximal at 92 µM (IC50).

With `CC(C)NC(=S)N/N=C/c1ccccn1`, the inhibition entry in test [1] was “inactive”. In the test on SK-BR-3, this compound gave a concentration for 50% growth inhibition (GI50) of 7.7 µM. This compound gave an IC50 in test [2] of more than 100 µM.

`S=C(NCc1ccccc1)N/N=C/c1ccccn1`: the inhibition result in test [1] was “inactive”. Besides, in the test on SK-BR-3, the GI50 worked out at 4.6 µM. Besides, in test [2], the half-maximal inhibitory concentration (IC50) was more than 100 µM.

On to `CCNC(=S)N/N=C(\C)c1ccccn1`, for which the inhibition entry in test [1] was “Active”. Moreover, in the test with SK-BR-3, halving of growth (GI50) required 5.9 µM. This compound returned an IC50 in test [2] of 79 µM.

With `C/N=C(\S)N/N=C(\C)c1cnccn1`, the inhibition result in test [1] was “inactive”. The same compound gave a GI50 in the test on SK-BR-3 of 7.9 µM. The compound also yielded a 50% inhibitory concentration (IC50) in test [2] of more than 100 µM.

`CCNC(=S)N/N=C/c1ccccn1`: in test [1], the inhibition result was “Active”. Also, halving of growth in the test on SK-BR-3 (GI50) required 6.3 µM. This compound also returned a concentration for half-maximal inhibition (IC50) in test [2] of 94 µM.
